According to ChEMBL document CHEMBL4145692, “Discovery of a Locally and Orally Active CXCL12 Neutraligand (LIT-927) with Anti-inflammatory Effect in a Murine Model of Allergic Airway Hypereosinophilia” (J Med Chem, 2018):
In brackets after ≈: the same amount, converted by molar mass. Activity calls are given as the source filed them. The rule behind the calls is not given here.

Columns and labels:
[1] = Kinetic solubility in pH 7.4 HEPES-BSA buffer at 5 uM incubated for 24 hrs at 20 degC by HPLC method; format: physicochemical; details: read-out: Kinetic_solubility
Summary of the method: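 Compound added from 10 mM DMSO stock to 5 μM in pH 7.4 HEPES-BSA buffer (1 g/L BSA), shaken 24 h at 20 °C. After centrifugation, supernatant concentration measured by HPLC against 5 and 10 μM standards.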

[2] = target: T1, Stromal cell-derived factor 1 (Homo sapiens, UniProt P48061); assay: Binding affinity to Texas Red-labelled CXCL12 (unknown origin) assessed as inhibition of CXCL12-Texas Red binding to EGFP-labeled human CXCR4 expressed in HEK293 cell membranes at 1 uM pre-incubated for 1 hr by FRET-based binding assay
Summary of the method: (§1)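 HEK-293 cells stably expressing human EGFP-CXCR4, 10⁶ cells/ml in HEPES buffer pH 7.4 with 0.1% BSA, 21 °C. CXCL12-Texas Red (100 nM) was preincubated 1 h at room temperature with compound or DMSO, then added at t=150 s. FRET read as loss of EGFP emission at 510 nm (excitation 470 nm) up to equilibrium. Ki from dose-response curves.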

[3] = system: Mus musculus; assay: Toxicity in Balb/c mouse model of hypereosinophilia assessed as reduction in body weight at 2.5 umol/kg, ip dosed daily 2 hrs before allergen challenge for 3 days and measured 24 hrs after last dose; format: organism-based; design: scale not given: the % may be the effect or the level left; details: in vivo
Summary of the method: (§2)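 Same OVA model with i.p. dosing 2 h before each of the three challenges: neutraligands 350 μmol/kg in PBS/CMC 1%, AMD3100 12.6 μmol/kg, dexamethasone 2.5 μmol/kg. Body and spleen weight loss recorded 24 h after three daily administrations; n=6/group.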

[4] = system: Mus musculus; assay: Anti-inflammatory activity in Balb/c mouse model of hypereosinophilia assessed as inhibition of eosinophil infiltration at 2.5 umol/kg, ip dosed 2 hrs before allergen challenge; format: functional
Summary of the method: (§3)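 Balb/c mice sensitized with OVA/alum i.p. and challenged intranasally with OVA on 3 consecutive days. Compounds given i.p. 2 h before each challenge: neutraligands 350 μmol/kg in PBS/CMC 1%, AMD3100 12.6 μmol/kg, dexamethasone 2.5 μmol/kg. BAL 24 h after the last challenge; absolute eosinophil counts; mean ± SEM, n=6/group.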

[5] = system: Mus musculus; assay: Toxicity in Balb/c mouse model of hypereosinophilia assessed as reduction in spleen weight at 2.5 umol/kg, ip dosed daily 2 hrs before allergen challenge for 3 days and measured 24 hrs after last dose; format: organism-based; design: scale not given: the % may be the effect or the level left; details: in vivo; summary of the method: as §2
[6] = species: Mus musculus; assay: animal or person; details: Balb/c, ip, read-out: INH
[7] = system: Mus musculus; assay: Toxicity in Balb/c mouse model of hypereosinophilia assessed as reduction in body weight at 12.6 umol/kg, ip dosed daily 2 hrs before allergen challenge for 3 days and measured 24 hrs after last dose; format: organism-based; design: scale not given: the % may be the effect or the level left; details: in vivo; summary of the method: as §2
[8] = system: Mus musculus; assay: Toxicity in Balb/c mouse model of hypereosinophilia assessed as reduction in spleen weight at 12.6 umol/kg, ip dosed daily 2 hrs before allergen challenge for 3 days and measured 24 hrs after last dose; format: organism-based; design: scale not given: the % may be the effect or the level left; details: in vivo; summary of the method: as §2
[9] = target: T1, Stromal cell-derived factor 1; assay: Binding affinity to Texas Red-labelled CXCL12 (unknown origin) assessed as inhibition of CXCL12-Texas Red binding to EGFP-labeled human CXCR4 expressed in HEK293 cell membranes at 3 uM pre-incubated for 1 hr by FRET-based binding assay; summary of the method: as §1
[10] = target: T1, Stromal cell-derived factor 1; assay: Binding affinity to Texas Red-labelled CXCL12 (unknown origin) assessed as inhibition of CXCL12-Texas Red binding to EGFP-labeled human CXCR4 expressed in HEK293 cell membranes at 0.3 uM pre-incubated for 1 hr by FRET-based binding assay; summary of the method: as §1
[11] = target: T1, Stromal cell-derived factor 1; assay: Binding affinity to CXCL12 (unknown origin) assessed as changes in tryptophan fluorescence intensity
Summary of the method: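 Intrinsic Trp fluorescence of CXCL12 (2 μM in Hepes buffer), excitation 285 nm, emission 340 nm, titrated with increasing compound. Kd obtained by fitting a 1:1 binding quadratic model with chemokine fixed at 2 μM. Mean ± SD of three independent experiments.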

[12] = system: Mus musculus; assay: Inhibition of lymphocytes infiltration in Balb/c mouse model of 8 day model of allergic eosinophilic airway inflammation at 300 nmol/kg dosed intranasally 2 hrs before ovalbumin challenge by hemocytometry; format: functional, organism-based
Summary of the method: (§4)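 OVA/alum-sensitized Balb/c mice challenged intranasally with OVA on days 5–7. Compounds at 300 nmol/kg in 10% PBS/Cdx given intranasally 2 h before each challenge. BAL 24 h after the last challenge; eosinophils, neutrophils and lymphocytes counted by hemocytometer and differential cytospin; n=6/group.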

[13] = target: T1, Stromal cell-derived factor 1; assay: Binding affinity to Texas Red-labelled CXCL12 (unknown origin) assessed as inhibition of CXCL12-Texas Red binding to EGFP-labeled human CXCR4 expressed in HEK293 cell membranes at 300 uM pre-incubated for 1 hr by FRET-based binding assay; summary of the method: as §1
[14] = system: Mus musculus; assay: Toxicity in Balb/c mouse model of hypereosinophilia assessed as reduction in body weight at 350 umol/kg, ip dosed daily 2 hrs before allergen challenge for 3 days and measured 24 hrs after last dose; format: organism-based; design: scale not given: the % may be the effect or the level left; details: in vivo; summary of the method: as §2
[15] = target: T1, Stromal cell-derived factor 1; assay: Binding affinity to Texas Red-labelled CXCL12 (unknown origin) assessed as inhibition of CXCL12-Texas Red binding to EGFP-labeled human CXCR4 expressed in HEK293 cell membranes pre-incubated for 1 hr by FRET-based binding assay; details: hek293; summary of the method: as §1
[16] = system: Mus musculus; assay: Toxicity in Balb/c mouse model of hypereosinophilia assessed as induction of spleen lesions at 350 umol/kg, ip dosed daily 2 hrs before allergen challenge for […] and measured 24 hrs after last dose by Gomori's trichrome staining based histological analysis; format: organism-based; details: in vivo
[17] = system: Mus musculus; assay: Toxicity in Balb/c mouse model of hypereosinophilia assessed as reduction in spleen weight at 350 umol/kg, ip dosed daily 2 hrs before allergen challenge for 3 days and measured 24 hrs after last dose; format: organism-based; design: scale not given: the % may be the effect or the level left; details: in vivo; summary of the method: as §2
[18] = system: Mus musculus; assay: Toxicity in Balb/c mouse model of hypereosinophilia assessed as induction of heart lesions at 350 umol/kg, ip dosed daily 2 hrs before allergen challenge for […] and measured 24 hrs after last dose by Gomori's trichrome staining based histological analysis; format: organism-based; details: in vivo
[19] = Thermodynamic solubility in pH 7.4 PBS buffer incubated for 24 hrs at 22 degC by HPLC method; format: physicochemical; details: read-out: Therm_solubility
Summary of the method: (§5)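 Powder dissolved to saturation in pH 7.4 PBS (100 mM sodium phosphate, 150 mM NaCl), or in PBS with 10% Cdx, and shaken 24 h. After centrifugation, supernatant quantified by HPLC against a per-compound calibration line prepared from the DMSO stock.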

[20] = system: Mus musculus; assay: Inhibition of eosinophil infiltration in Balb/c mouse model of 8 day model of allergic eosinophilic airway inflammation at 300 nmol/kg dosed intranasally 2 hrs before ovalbumin challenge by hemocytometry; format: functional; details: inhaled or nasal; summary of the method: as §4
[21] = Chemical stability in pH 7.4 PBS/Cdx buffer assessed as parent compound remaining at 10 uM incubated for 24 hrs by RP-HPLC method; format: physicochemical; details: read-out: Stability
Summary of the method: (§6)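 Compound diluted from DMSO stock to 10 μM final (1% DMSO) in PBS pH 7.4, or in PBS with 10% w/w (2-hydroxypropyl)-β-cyclodextrin. Sampled at t0, 2, 4, 6 and 24 h and injected directly onto RP-HPLC. Percent remaining relative to t0 from peak area.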

[22] = system: Mus musculus; assay: Toxicity in Balb/c mouse model of hypereosinophilia assessed as induction of liver lesions at 350 umol/kg, ip dosed daily 2 hrs before allergen challenge for […] and measured 24 hrs after last dose by Gomori's trichrome staining based histological analysis; format: organism-based; details: in vivo
[23] = Solubility in PBS buffer; format: physicochemical; summary of the method: as §5
[24] = system: Mus musculus; assay: Toxicity in Balb/c mouse model of hypereosinophilia assessed as reduction in body weight at 350 umol/kg, ip dosed daily 2 hrs before allergen challenge for 10 days and measured 24 hrs after last dose; format: organism-based; details: in vivo
Summary of the method: (§7)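 Mice given 10 daily administrations at 350 μmol/kg. Monitored for weight loss and for signs of toxicity, including prostration and bristly hair.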

[25] = system: Mus musculus; assay: Toxicity in Balb/c mouse model of hypereosinophilia assessed as induction of kidney lesions at 350 umol/kg, ip dosed daily 2 hrs before allergen challenge for […] and measured 24 hrs after last dose by Gomori's trichrome staining based histological analysis; format: organism-based; details: in vivo
[26] = system: Mus musculus; assay: Inhibition of macrophages infiltration in Balb/c mouse model of 8 day model of allergic eosinophilic airway inflammation at 300 nmol/kg dosed intranasally 2 hrs before ovalbumin challenge by hemocytometry; format: functional, organism-based
[27] = system: Mus musculus; assay: Inhibition of eosinophil infiltration in Balb/c mouse model of 8 day model of allergic eosinophilic airway inflammation dosed intranasally 2 hrs before ovalbumin challenge by hemocytometry; format: functional, organism-based
Summary of the method: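 Same intranasal OVA model with dose-response treatment in PBS/Cdx 10% given 2 h before each challenge. Percent inhibition of BAL eosinophil recruitment; mean ± SEM, n=6/group.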

[28] = system: Mus musculus; assay: Toxicity in Balb/c mouse model of hypereosinophilia assessed as toxic signs at 350 umol/kg, ip dosed daily 2 hrs before allergen challenge for 10 days and measured 24 hrs after last dose; format: organism-based; details: in vivo; summary of the method: as §7
[29] = system: Mus musculus; assay: Toxicity in Balb/c mouse model of hypereosinophilia assessed as prostration at 350 umol/kg, ip dosed daily 2 hrs before allergen challenge for 10 days and measured 24 hrs after last dose; format: organism-based; details: in vivo; summary of the method: as §7
[30] = Chemical stability in pH 7.4 PBS buffer assessed as parent compound remaining at 10 uM incubated for 24 hrs by RP-HPLC method; format: physicochemical; details: read-out: Stability; summary of the method: as §6
[31] = system: Mus musculus; assay: Toxicity in Balb/c mouse model of hypereosinophilia assessed as induction of bristly hair at 350 umol/kg, ip dosed daily 2 hrs before allergen challenge for 10 days and measured 24 hrs after last dose; format: organism-based; details: in vivo; summary of the method: as §7
[32] = system: Mus musculus; assay: Anti-inflammatory activity in Balb/c mouse model of hypereosinophilia assessed as inhibition of eosinophil infiltration at 350 umol/kg, ip dosed 2 hrs before allergen challenge; format: functional; summary of the method: as §3
[33] = Thermodynamic solubility in pH 7.4 PBS/Cdx buffer incubated for 24 hrs at 22 degC by HPLC method; format: physicochemical; details: read-out: Therm_solubility; summary of the method: as §5

T1 sequence (P48061 whole entry): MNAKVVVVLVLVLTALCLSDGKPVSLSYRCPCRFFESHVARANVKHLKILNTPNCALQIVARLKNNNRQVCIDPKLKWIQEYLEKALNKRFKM

`O=C(/C=C/c1ccccc1)c1ccc(Cl)cc1` gave a solubility kinetic at 24 h, 5 µM [1] of 1.17 µM (≈ 0.284 µg/mL) and an inhibition [2] of 18%.
For `C[C@@H]1C[C@H]2[C@@H]3CCC4=CC(=O)C=C[C@]4(C)[C@@]3(F)[C@@H](O)C[C@]2(C)[C@@]1(O)C(=O)CO` [DEXAMETHASONE], the Activity [3] was 10.1%, the inhibition in vivo at 2.5 µmol/kg [4] was 59% and the Activity [5] was 43%.
For `c1cc(CN2CCCNCCNCCCNCC2)ccc1CN1CCCNCCNCCCNCC1` [PLERIXAFOR], the inhibition in vivo at 12.6 µmol/kg [6] was 33%, the Activity [7] was 7.8% and the Activity [8] was 9.8%.
`O=C(/C=C/c1ccc2c(c1)OCO2)c1ccc(Cl)cc1` showed a solubility kinetic at 24 h, 5 µM [1] of 2.31 µM (≈ 0.662 µg/mL) and an inhibition [9] of 25%.
`COc1cc(-c2cc(-c3ccc(Cl)cc3)nc(-c3ccccc3)n2)ccc1O` showed a solubility kinetic at 24 h, 5 µM [1] of 0.53 µM (≈ 0.206 µg/mL) and an inhibition [10] of 20%.
With `O=c1nc(-c2ccc(Cl)cc2)cc(-c2ccc(O)cc2)[nH]1` the Activity [11] was “inactive”, the inhibition [12] was “inactive” and the inhibition [13] was < 5%.
For `COc1cc(/C=C/C(=O)c2ccc(Cl)cc2)ccc1O`, the solubility kinetic at 24 h, 5 µM [1] was > 5 µM, the Activity [14] was 0% and the Ki [15] was 53 nM. The Activity [16] was “Non-Toxic”, the Activity [17] was 0% and the Activity [18] was “Non-Toxic”. For the same compound, the solubility thermodynamic at 24 h [19] was 9 µM (≈ 2.6 µg/mL), the inhibition in vivo at 0.3 µmol/kg [20] was 47% and the remaining at 24 h, 10 µM [21] was 100%. The Activity [22] was “Non-Toxic”, the Activity [7] was “Non-Toxic” and the solubility [23] was 9 µM (≈ 2.6 µg/mL). For the same compound, the inhibition [12] was “inactive”, the Activity [24] was “Non-Toxic” and the Activity [25] was “Non-Toxic”. The inhibition [26] was “inactive”, the IC50 [27] was > 500 nmol/kg and the Activity [28] was “Non-Toxic”. The Activity [29] was “Non-Toxic”, the remaining at 24 h, 10 µM [30] was 100% and the Activity [8] was “Non-Toxic”. The Activity [31] was “Non-Toxic”, the inhibition in vivo at 350 µmol/kg [32] was 54% and the solubility thermodynamic at 24 h [33] was > 300 µM.
